# Measured values pooled from the literature.
# Protocols differ between the studies behind these lines.
# Action: inhibitor
# LDHA: L-lactate dehydrogenase A chain (LDHA, Homo sapiens, UniProt P00338)
# PRMT3: Protein arginine N-methyltransferase 3 (PRMT3, Homo sapiens, UniProt O60678)
# PTK2: Focal adhesion kinase 1 (PTK2, Homo sapiens, UniProt Q05397)
# SLC22A6: Solute carrier family 22 member 6 (SLC22A6, Homo sapiens, UniProt Q4U2R8)
Compound,target,test,test system,conditions,IC50
O=C(O)c1ccc(CN2C(=O)c3cccc(NC(=O)c4ccc(Cl)s4)c3C2=O)cc1,LDHA,enzyme activity,,,0.308 µM
Nc1ncnc2c1ncn2[C@@H]1O[C@H](CSCCNC(=O)NCc2ccc(F)cc2)[C@@H](O)[C@H]1O,PRMT3,"enzyme activity, fluorescence",,,5.9 µM
CC[C@@H](C)[C@@H](NC(=O)[C@@H](CCC(N)=O)NC(=O)[C@H](NC(C)=O)C(C)C)C(=O)N[C@@H](C(=O)N[C@H](Cc1ccc(O)cc1)C(=O)N[C@H](CCCCN)C(N)=O)C(C)C,"Insulin (INS, Homo sapiens, UniProt P01308)",enzyme activity,,pH 7.4,~75 µM
C[C@H](NC(=O)[C@@H](c1cccnc1)N(C(=O)CCl)c1ccc(-n2cccc2)cc1)c1ccccc1,"Replicase polyprotein 1ab, main protease (rep, Severe acute respiratory syndrome coronavirus 2, UniProt P0DTD1)","enzyme activity, FRET",,,0.05 µM
O=c1oc(Cl)c(Cl)c2ccccc12,"Rhomboid protease AarA (Providencia stuartii, UniProt P46116)",enzyme activity,,,54 µM
CCn1ncc2c1-c1cnc(N)c(c1)O[C@H](C)c1cc(F)ccc1-c1nn(C)nc1C2,PTK2,"enzyme activity, radiometric",,,0.011 µM
NC(=O)c1cnc2[nH]ccc2c1N[C@@H]1[C@@H]2CC3C[C@H]1C[C@@](O)(C3)C2,SLC22A6,"transporter uptake, radiometric",,2 min,> 100 µM
CC(C)C[C@H](NC(=O)[C@H]1O[C@@H]1C(=O)O)C(=O)NCCCCN=C(N)N,"Cathepsin S (CTSS, Homo sapiens, UniProt P25774)",enzyme activity,,,0.00174 µM
C=CC(=O)Nc1cc(Nc2nccc(Nc3cc(Cl)c(F)cc3C(C)(C)O)n2)c(OC)cc1N1CC[C@@H](N(C)C)C1,PTK2,enzyme activity,,with preincubation,0.255 µM
CN1CCN(CCCN2c3ccccc3Sc3ccc(Cl)cc32)CC1,"Glutathione reductase, mitochondrial (GSR, Homo sapiens, UniProt P00390)","enzyme activity, absorbance",,,> 100 µM
CC1(C)C(/C=C/C=C2/N(CCCc3ccccc3)c3ccc4ccccc4c3C2(C)C)=[N+](CCCc2ccccc2)c2ccc3ccccc3c21,PRMT3,"enzyme activity, radiometric",,,0.72 µM
Nc1ncnc2c1ncn2[C@@H]1O[C@H](CSCCNC(=O)Nc2ccccc2)[C@@H](O)[C@H]1O,PRMT3,"enzyme activity, fluorescence",,,1.9 µM
Cc1cccc(Nc2ccccc2C(=O)O)c1C,SLC22A6,transporter uptake,,,1.08 µM
C[C@@H]1C[C@H]2O[C@@H]2CC/C=C/C(=O)Cc2cc(O)cc(O)c2C(=O)O1,"Mitogen-activated protein kinase kinase kinase 7 (MAP3K7, Homo sapiens, UniProt O43318)","enzyme activity, ATP luminescence",,,> 10 µM
COc1cc(C(=O)O)ccc1O[C@@H]1O[C@H](CO)[C@@H](O)[C@H](O)[C@H]1O,LDHA,enzyme activity,,pH 7.4,> 500 µM
CC1=C[C@@]2(C[C@H](C)[C@H]3CC=C(CO)C(=O)[C@@H]3O2)OC1=O,"Tyrosine-protein phosphatase non-receptor type 1 (PTPN1, Homo sapiens, UniProt P18031)",enzyme activity,,,41.1 µM
O=c1cc(-c2ccc(O)cc2)oc2c([C@@H]3O[C@H](CO)[C@@H](O)[C@H](O)[C@H]3O)c(O)c([C@@H]3O[C@H](CO)[C@@H](O)[C@H](O)[C@H]3O)c(O)c12,"Amine oxidase [flavin-containing] A (MAOA, Homo sapiens, UniProt P21397)",enzyme activity,,,50.2 µM
CCS(=O)(=O)N1CC(CC#N)(n2cc(-c3ncnc4[nH]ccc34)cn2)C1,"Broad substrate specificity ATP-binding cassette transporter ABCG2 (ABCG2, Homo sapiens, UniProt Q9UNQ0)","transporter uptake, radiometric",Sf9,"0.75 min, cell membranes",50.3 µM
COc1cc2c(OC)nc3c4cc5c(cc4cc(OCCCN4CCCC4)c3c2cc1OC)OCO5,"Tyrosyl-DNA phosphodiesterase 1 (TDP1, Homo sapiens, UniProt Q9NUW8)","enzyme activity, fluorescence",,,4.8 µM
